Assay [1] has as its system A2780. Put plainly: In vitro inhibitory activity against human ovarian cancer A2780 cell line. It is filed as functional, cell-based. Summed up:
(§1)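 Monolayer cultures in RPMI 1640 with 5% heat-inactivated FCS and 2 mM L-glutamine, 37 °C, 5% CO2. Seeded at 5,000–20,000 cells/well according to doubling time, in gentamicin-containing medium. Compounds dissolved in DMSO and tested at five 10-fold dilutions from a top final concentration of 10⁻⁴ M for 72 h. Cells were TCA-fixed and stained with SRB, with OD read at 492 nm (NCI protocol). IC50 is the concentration giving 50% growth inhibition.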

Assay [2] deals with Colon 26. The assay can be described thus: In vitro inhibitory activity against murine colon carcinoma C26-10 cell line. The conditions noted are these: Mus musculus. The format is functional, cell-based. Summed up: as §1
The test system of assay [3] is H322. Put plainly: In vitro inhibitory activity against H322 human NSCLC cell line. The format is functional, cell-based. The settings on record: NCI-H322. In a few lines: as §1
In assay [4] the test system is Lewis lung carcinoma cell line. The assay can be described thus: In vitro inhibitory activity against LL murine NSCLC cell line;. The conditions noted are these: Mus musculus. It is filed as functional, cell-based. In a few lines:
as §1

Assay [5] relates to UMSCC22B. The assay can be described thus: In vitro inhibitory activity against human and neck squamous cell carcinoma UMSCC-22B cell line. It is filed as functional, cell-based. In a few lines:
as §1

For assay [6], the system named is WiDr. The assay can be described thus: In vitro inhibitory activity against human colon carcinoma WiDr cell line;. It is filed as functional, cell-based. In a few lines:
as §1

Assay [7] relates to Rattus norvegicus. The assay can be described thus: In vivo anti-inflammatory activity against carrageenan-induced paw edema assay in rats at dose 0.15 mM/kg. It is filed as functional. Summed up:
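Fisher 344 rats of either sex, excluding pregnant females, six animals per group with two groups per compound. Edema induced by intradermal injection of 0.1 mL of 2% carrageenin (type K100) in saline into the right paw. Compound given ip as a single 0.15 mmol/kg dose at the same time. Paw edema measured 3.5 h later. Indomethacin served as the reference drug.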

Assay [8] concerns Rattus norvegicus. Put plainly: In vivo anti-inflammatory activity against carrageenan-induced paw edema assay in rats at dose 0.11 mM/kg. The format is functional.

Turning to `CCCCCCCCCCCCCCCCCC[C@H](N)[C@H](O)CO`, the IC50 in assay [1] turned out to be 2.71 µM; in assay [2] it was 3.97 µM; in assay [3], 1.71 µM; in assay [4], 3.47 µM; in assay [5], 2.34 µM; in assay [6], 3.47 µM. Also, the Inhibition in assay [7] came out at 79.6%.
Turning to `CCCCCCCCCCCCCC[C@H](NC(=O)OC(C)(C)C)[C@H](O)CO`, the half-maximal inhibitory concentration (IC50) in assay [1] was 30.4 µM; in assay [2], 29.3 µM; in assay [3], 18 µM; in assay [4] it was 24.2 µM; in assay [5] it was 23.8 µM; in assay [6], 20.8 µM. This compound registered an Inhibition in assay [7] of 45.2%.
For `CCCCCCCCCCCCCC[C@@H](N)[C@@H](O)CO`, the half-inhibitory concentration (IC50) in assay [1] stood at 2.63 µM; in assay [2] it was 3.58 µM; in assay [3], 1.52 µM; in assay [4] it was 1.87 µM; in assay [5] it was 2.49 µM; in assay [6] it was 2.99 µM. The Inhibition in assay [7] was determined as 85.3%.
Take `CCCCCCCCCCCCCCCCCC[C@@H](N)[C@@H](O)CO`: the concentration for half-maximal inhibition (IC50) is 32.8 µM in assay [1]; 21.5 µM in assay [2]; 24.4 µM in assay [3]; 10.6 µM in assay [4]; 3.5 µM in assay [5]; 13.3 µM in assay [6]. Moreover, the Inhibition in assay [7] is given as 80.04%.
As to `CCCCCCCCCCCCCC[C@H](N)[C@H](O)CO`, the IC50 in assay [1] worked out at 2.66 µM; in assay [2] it was 3.68 µM; in assay [3] it was 1.45 µM; in assay [4], 2.86 µM; in assay [5], 1.89 µM; in assay [6], 2.76 µM. In assay [7], this compound returned an Inhibition of 81.1%.
With `CCCCCCCCCCCCCCC(N)CN` (stereo not drawn), the half-inhibitory concentration (IC50) stood at 2.79 µM in assay [1]; 3.3 µM in assay [2]; 2.94 µM in assay [3]; 2.93 µM in assay [4]; 1.89 µM in assay [5]; 24.2 µM in assay [6]. Also, the Inhibition in assay [7] is on record as 93.5%.
Regarding `COc1ccc2c(c1)c(CC(=O)O)c(C)n2C(=O)c1ccc(Cl)cc1` [INDOMETHACIN], the Inhibition in assay [8] is 53.3%.

The values above are taken from ChEMBL document CHEMBL1132072, “Synthesis, in vitro cytotoxicity and in vivo anti-inflammatory activity of long chain 3-amino-1,2-diols” (Bioorg Med Chem Lett, 1999).
